A short description of data set [1]: Inhibition of EGFR/ALK L1152R mutant in human DFCI076 cells assessed as reduction in cell viability after 72 hrs by MTS assay. The data set is classed as cell-based.
Data set [2] in a line: Metabolic stability in rat liver microsomes assessed as parent compound remaining at 1 uM after 30 mins in presence of NADPH by LC/MS/MS analysis. Type of data set: ADME, Microsome. The settings on record: read-out: Stability. Put shortly:
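Compound at 1 μM final with 0.5 mg/mL microsomal protein in 100 mM phosphate buffer pH 7.4 at 37 °C, started by adding an NADPH-regenerating system. Reactions were quenched with cold acetonitrile at 0 and 30 min and spun down. Supernatant was analysed by LC-MS/MS. The 0-min sample, quenched before NADPH addition, was set as 100%, and percent parent remaining came from peak areas.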

Data set [3] is described as follows: Tmax in mouse at 10 mg/kg, po. The settings on record: in vivo. Type of data set: ADME, organism-based.
The subject of data set [4] is Tyrosine-protein kinase ABL1 (Homo sapiens), P00519 [E255K]. The data set can be described thus: Binding affinity to human phosphorylated ABL1 E255K mutant (S229 to K512 residues) expressed in mammalian expression system assessed as residual binding level at 1 uM by Kinomescan method relative to control. In outline:
(§1)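 Kinome-wide selectivity panel run by the KINOMEscan method, with the test compound at a single concentration of 1 μM. Wild-type and mutant kinases were profiled in the same screen.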

Data set [5] has as its target 5'-AMP-activated protein kinase catalytic subunit alpha-2 (Homo sapiens) (UniProt P54646). Briefly: Binding affinity to wild-type human partial length AMPK alpha2 (M1 to E306 residues) expressed in bacterial expression system assessed as residual binding level at 1 uM by Kinomescan method relative to control.
In data set [6] the target is Death-associated protein kinase 2 (Homo sapiens) (UniProt Q9UIK4). Briefly: Binding affinity to wild-type human full length DAPK2 (M1 to S370 residues) expressed in bacterial expression system assessed as residual binding level at 1 uM by Kinomescan method relative to control.
In data set [7] the test system is Epidermal growth factor receptor (Homo sapiens), P00533 [T790M]. Briefly: Binding affinity to human partial length EGFR T790M mutant (R669 to G1022 residues) expressed in mammalian expression system assessed as residual binding level at 1 uM by Kinomescan method relative to control. In outline:
as §1

The target in data set [8] is Ephrin type-A receptor 5 (Homo sapiens) (UniProt P54756). The data set can be described thus: Binding affinity to wild-type human partial length EPHA5 (T627 to V930 residues) expressed in bacterial expression system assessed as residual binding level at 1 uM by Kinomescan method relative to control.
Data set [9] deals with Rhodopsin kinase GRK1 (Homo sapiens) (UniProt Q15835). Briefly: Binding affinity to wild-type human full length GRK1 (M1 to S563 residues) expressed in mammalian expression system assessed as residual binding level at 1 uM by Kinomescan method relative to control. In outline:
(§2)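 Single-point kinome-wide KINOMEscan binding panel, test compound at 1 μM, run by the provider's standard protocol.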

Data set [10] deals with Interleukin-1 receptor-associated kinase 3 (Homo sapiens) (UniProt Q9Y616). Briefly: Binding affinity to wild-type human partial length IRAK3 (V147 to E596 residues) expressed in bacterial expression system assessed as residual binding level at 1 uM by Kinomescan method relative to control.
In data set [11] the target is Mast/stem cell growth factor receptor Kit (Homo sapiens) (UniProt P10721). Briefly: Binding affinity to wild-type human partial length autoinhibited KIT (Y545 to D952 residues) expressed in mammalian expression system assessed as residual binding level at 1 uM by Kinomescan method relative to control.
The target in data set [12] is Myosin light chain kinase (Homo sapiens) (UniProt Q32MK0). Briefly: Binding affinity to wild-type human partial length MLCK (D488 to K800 residues) expressed in bacterial expression system assessed as residual binding level at 1 uM by Kinomescan method relative to control.
For data set [13], the target named is Serine/threonine-protein kinase MRCK alpha (Homo sapiens) (UniProt Q5VT25). The data set can be described thus: Binding affinity to wild-type human partial length MRCKA (L57 to V418 residues) expressed in bacterial expression system assessed as residual binding level at 1 uM by Kinomescan method relative to control.
The target in data set [14] is Serine/threonine-protein kinase 4 (Homo sapiens) (UniProt Q13043). Briefly: Binding affinity to wild-type human full length MST1 (M1 to F487 residues) expressed in bacterial expression system assessed as residual binding level at 1 uM by Kinomescan method relative to control. Put shortly:
as §2

Data set [15] has as its target Myosin light chain kinase, smooth muscle (Homo sapiens) (UniProt Q15746). The data set can be described thus: Binding affinity to wild-type human full length MYLK (M854 to E1845 residues) expressed in mammalian expression system assessed as residual binding level at 1 uM by Kinomescan method relative to control. Put shortly:
as §2

In data set [16] the target is 1-phosphatidylinositol 3-phosphate 5-kinase (Homo sapiens) (UniProt Q9Y2I7). The data set can be described thus: Binding affinity to wild-type human partial length PIKFYVE (F1512 to C2098 residues) expressed in mammalian expression system assessed as residual binding level at 1 uM by Kinomescan method relative to control.
Data set [17] concerns the target Protein-tyrosine kinase 2-beta (Homo sapiens) (UniProt Q14289). Briefly: Binding affinity to wild-type human full length PYK2 (M1 to E967 residues) expressed in bacterial expression system assessed as residual binding level at 1 uM by Kinomescan method relative to control. In outline: as §2
Data set [18] has as its target Ribosomal protein S6 kinase alpha-3 (Homo sapiens) (UniProt P51812). The data set can be described thus: Binding affinity to wild-type human partial length N-terminal RSK2 kinase domain 1 (M1 to D394 residues) expressed in mammalian expression system assessed as residual binding level at 1 uM by Kinomescan method relative to control.
Data set [19] shares this target. The data set can be described thus: Binding affinity to wild-type human partial length C-terminal RSK2 kinase domain 2 (V402 to S715 residues) expressed in mammalian expression system assessed as residual binding level at 1 uM by Kinomescan method relative to control.
The target in data set [20] is Serine/threonine-protein kinase TBK1 (Homo sapiens) (UniProt Q9UHD2). Briefly: Binding affinity to wild-type human full length TBK1 (M1 to L729 residues) expressed in mammalian expression system assessed as residual binding level at 1 uM by Kinomescan method relative to control.
Data set [21] concerns the target Serine/threonine-protein kinase tousled-like 1 (Homo sapiens) (UniProt Q9UKI8). The data set can be described thus: Binding affinity to wild-type human partial length TLK1 (K447 to A754 residues) expressed in bacterial expression system assessed as residual binding level at 1 uM by Kinomescan method relative to control.
Data set [22] concerns the target Tyrosine-protein kinase receptor TYRO3 (Homo sapiens) (UniProt Q06418). Briefly: Binding affinity to wild-type human partial length TYRO3 (S497 to T814 residues) expressed in bacterial expression system assessed as residual binding level at 1 uM by Kinomescan method relative to control.
For data set [23], the target named is Serine/threonine-protein kinase 32B (Homo sapiens) (UniProt Q9NY57). The data set can be described thus: Binding affinity to wild-type human full length YANK2 (M1 to S414 residues) expressed in bacterial expression system assessed as residual binding level at 1 uM by Kinomescan method relative to control.
Data set [24] deals with Tyrosine-protein kinase Blk (Homo sapiens, UniProt P51451). Briefly: Inhibition of recombinant full length His-tagged human Blk cytoplasmic domain expressed in Baculovirus expression system by Z-LYTE assay.

Broadly, the EC50 is the midpoint of the concentration-response curve. For orientation: Tmax means the time at which the peak concentration occurs. One may read the IC50 as the point on the concentration scale where inhibition reaches its midpoint.

Sequence of Ribosomal protein S6 kinase alpha-3 (Homo sapiens) (P51812 whole entry, the tested form may be a part): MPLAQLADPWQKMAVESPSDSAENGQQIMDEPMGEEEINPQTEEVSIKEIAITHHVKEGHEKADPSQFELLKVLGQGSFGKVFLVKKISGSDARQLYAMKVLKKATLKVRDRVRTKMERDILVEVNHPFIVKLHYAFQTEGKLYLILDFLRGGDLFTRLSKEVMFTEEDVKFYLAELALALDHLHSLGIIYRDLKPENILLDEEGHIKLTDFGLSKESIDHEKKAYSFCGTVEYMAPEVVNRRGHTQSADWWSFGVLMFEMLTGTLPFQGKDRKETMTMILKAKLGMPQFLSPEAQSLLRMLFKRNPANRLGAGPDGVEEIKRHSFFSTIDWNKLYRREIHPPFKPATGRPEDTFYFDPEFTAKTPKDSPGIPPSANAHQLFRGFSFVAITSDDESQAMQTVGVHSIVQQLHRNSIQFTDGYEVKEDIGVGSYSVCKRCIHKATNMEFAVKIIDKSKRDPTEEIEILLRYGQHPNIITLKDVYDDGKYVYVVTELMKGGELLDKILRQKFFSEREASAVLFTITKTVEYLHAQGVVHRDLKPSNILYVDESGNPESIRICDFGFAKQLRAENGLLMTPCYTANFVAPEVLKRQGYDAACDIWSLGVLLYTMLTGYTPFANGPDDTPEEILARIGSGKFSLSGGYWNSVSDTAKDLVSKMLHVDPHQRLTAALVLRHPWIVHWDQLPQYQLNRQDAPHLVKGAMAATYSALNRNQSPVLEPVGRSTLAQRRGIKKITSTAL
Sequence of 5'-AMP-activated protein kinase catalytic subunit alpha-2 (Homo sapiens) (P54646 whole entry, looked up, the tested form may be a part): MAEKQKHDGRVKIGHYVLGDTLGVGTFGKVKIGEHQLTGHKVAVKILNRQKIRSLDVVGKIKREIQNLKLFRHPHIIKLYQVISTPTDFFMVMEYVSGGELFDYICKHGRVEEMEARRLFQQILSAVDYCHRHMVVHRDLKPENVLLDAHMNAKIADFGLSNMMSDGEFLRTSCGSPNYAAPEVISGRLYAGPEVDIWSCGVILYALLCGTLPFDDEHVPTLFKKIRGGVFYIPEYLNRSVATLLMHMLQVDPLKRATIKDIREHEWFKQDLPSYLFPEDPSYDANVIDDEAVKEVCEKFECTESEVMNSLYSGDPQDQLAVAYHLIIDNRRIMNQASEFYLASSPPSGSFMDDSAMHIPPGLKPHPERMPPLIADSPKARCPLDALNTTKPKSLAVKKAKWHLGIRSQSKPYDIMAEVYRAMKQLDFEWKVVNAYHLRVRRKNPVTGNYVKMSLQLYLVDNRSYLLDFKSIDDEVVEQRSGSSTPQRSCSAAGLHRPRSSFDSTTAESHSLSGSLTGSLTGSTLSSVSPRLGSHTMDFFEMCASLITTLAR
Sequence of Death-associated protein kinase 2 (Homo sapiens) (Q9UIK4 whole entry, looked up, the tested form may be a part): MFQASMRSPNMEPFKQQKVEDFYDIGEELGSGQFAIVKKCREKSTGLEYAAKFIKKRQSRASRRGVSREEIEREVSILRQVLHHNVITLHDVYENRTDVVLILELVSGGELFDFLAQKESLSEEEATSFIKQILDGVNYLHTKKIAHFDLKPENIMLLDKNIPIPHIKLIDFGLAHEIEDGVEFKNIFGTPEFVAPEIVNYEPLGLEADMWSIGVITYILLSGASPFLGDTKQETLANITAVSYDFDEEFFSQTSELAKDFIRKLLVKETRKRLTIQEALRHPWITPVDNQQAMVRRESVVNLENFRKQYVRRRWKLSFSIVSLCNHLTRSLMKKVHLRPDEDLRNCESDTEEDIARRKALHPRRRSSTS
Sequence of Serine/threonine-protein kinase TBK1 (Homo sapiens) (Q9UHD2 whole entry, the tested form may be a part): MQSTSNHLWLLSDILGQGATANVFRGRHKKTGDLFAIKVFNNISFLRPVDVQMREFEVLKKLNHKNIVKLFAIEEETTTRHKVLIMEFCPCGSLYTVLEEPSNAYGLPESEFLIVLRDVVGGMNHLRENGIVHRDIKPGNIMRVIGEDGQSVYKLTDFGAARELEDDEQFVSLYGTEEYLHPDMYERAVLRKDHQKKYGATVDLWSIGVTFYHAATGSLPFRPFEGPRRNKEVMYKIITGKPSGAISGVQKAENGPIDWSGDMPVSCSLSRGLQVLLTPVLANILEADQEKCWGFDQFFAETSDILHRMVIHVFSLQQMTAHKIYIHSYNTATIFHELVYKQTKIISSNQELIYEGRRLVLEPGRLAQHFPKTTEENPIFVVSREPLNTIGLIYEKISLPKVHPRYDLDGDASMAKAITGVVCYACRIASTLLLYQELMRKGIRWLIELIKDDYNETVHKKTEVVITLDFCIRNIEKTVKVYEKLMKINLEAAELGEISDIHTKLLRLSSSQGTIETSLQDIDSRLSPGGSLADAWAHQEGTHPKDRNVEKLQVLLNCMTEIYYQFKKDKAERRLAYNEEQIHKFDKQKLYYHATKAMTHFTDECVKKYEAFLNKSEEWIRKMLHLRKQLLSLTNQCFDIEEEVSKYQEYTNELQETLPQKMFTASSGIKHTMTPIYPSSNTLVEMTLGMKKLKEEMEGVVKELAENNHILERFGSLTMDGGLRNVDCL
Sequence of Ephrin type-A receptor 5 (Homo sapiens) (P54756 whole entry, the tested form may be a part): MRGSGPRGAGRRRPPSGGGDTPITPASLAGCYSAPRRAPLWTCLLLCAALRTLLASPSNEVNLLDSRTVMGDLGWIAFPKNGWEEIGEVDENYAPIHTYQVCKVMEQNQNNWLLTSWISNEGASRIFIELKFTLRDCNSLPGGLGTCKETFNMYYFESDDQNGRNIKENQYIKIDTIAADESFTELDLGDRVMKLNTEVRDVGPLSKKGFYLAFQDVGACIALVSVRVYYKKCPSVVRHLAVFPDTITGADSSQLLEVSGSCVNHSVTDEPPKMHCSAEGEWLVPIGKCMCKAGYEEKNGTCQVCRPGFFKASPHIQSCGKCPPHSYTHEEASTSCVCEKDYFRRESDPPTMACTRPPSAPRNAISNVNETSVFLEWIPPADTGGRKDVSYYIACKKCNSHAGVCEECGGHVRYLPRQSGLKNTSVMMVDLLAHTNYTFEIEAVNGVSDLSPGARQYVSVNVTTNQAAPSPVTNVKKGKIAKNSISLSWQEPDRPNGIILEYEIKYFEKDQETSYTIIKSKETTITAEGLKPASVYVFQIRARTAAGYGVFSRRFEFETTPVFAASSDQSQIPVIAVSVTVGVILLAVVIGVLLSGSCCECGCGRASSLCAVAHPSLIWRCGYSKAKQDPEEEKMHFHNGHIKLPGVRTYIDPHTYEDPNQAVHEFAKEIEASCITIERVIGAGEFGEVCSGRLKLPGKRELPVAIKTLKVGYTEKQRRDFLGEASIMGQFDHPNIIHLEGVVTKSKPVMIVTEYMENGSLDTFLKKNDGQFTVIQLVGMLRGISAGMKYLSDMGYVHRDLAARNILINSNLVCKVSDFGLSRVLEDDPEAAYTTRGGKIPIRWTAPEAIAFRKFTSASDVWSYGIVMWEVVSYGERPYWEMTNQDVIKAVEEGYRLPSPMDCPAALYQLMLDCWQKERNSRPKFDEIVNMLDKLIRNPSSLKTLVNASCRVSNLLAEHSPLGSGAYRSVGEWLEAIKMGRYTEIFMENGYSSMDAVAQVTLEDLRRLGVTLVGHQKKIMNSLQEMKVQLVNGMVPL
Sequence of Myosin light chain kinase (Homo sapiens) (Q32MK0 whole entry, the tested form may be a part): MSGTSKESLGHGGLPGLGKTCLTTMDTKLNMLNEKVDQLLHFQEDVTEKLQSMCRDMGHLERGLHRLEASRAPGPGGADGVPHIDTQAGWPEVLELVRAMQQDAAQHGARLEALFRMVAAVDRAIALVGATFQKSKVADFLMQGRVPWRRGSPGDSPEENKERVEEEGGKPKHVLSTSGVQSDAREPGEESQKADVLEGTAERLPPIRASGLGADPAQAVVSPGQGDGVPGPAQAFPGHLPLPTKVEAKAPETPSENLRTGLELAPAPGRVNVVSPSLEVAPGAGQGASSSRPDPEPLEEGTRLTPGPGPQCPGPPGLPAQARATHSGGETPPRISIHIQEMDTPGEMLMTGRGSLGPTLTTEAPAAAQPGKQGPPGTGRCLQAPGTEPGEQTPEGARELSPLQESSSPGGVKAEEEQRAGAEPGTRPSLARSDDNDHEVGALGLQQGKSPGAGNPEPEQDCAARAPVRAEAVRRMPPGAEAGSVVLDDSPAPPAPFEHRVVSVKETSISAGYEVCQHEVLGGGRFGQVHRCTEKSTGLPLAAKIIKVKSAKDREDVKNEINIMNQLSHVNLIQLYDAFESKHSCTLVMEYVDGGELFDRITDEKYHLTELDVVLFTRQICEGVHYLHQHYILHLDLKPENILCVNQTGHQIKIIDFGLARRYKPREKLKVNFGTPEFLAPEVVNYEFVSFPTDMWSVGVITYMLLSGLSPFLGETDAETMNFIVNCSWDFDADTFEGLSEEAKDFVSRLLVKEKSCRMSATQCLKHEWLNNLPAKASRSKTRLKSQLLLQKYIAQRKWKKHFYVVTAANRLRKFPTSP
Sequence of Interleukin-1 receptor-associated kinase 3 (Homo sapiens) (Q9Y616 whole entry, the tested form may be a part): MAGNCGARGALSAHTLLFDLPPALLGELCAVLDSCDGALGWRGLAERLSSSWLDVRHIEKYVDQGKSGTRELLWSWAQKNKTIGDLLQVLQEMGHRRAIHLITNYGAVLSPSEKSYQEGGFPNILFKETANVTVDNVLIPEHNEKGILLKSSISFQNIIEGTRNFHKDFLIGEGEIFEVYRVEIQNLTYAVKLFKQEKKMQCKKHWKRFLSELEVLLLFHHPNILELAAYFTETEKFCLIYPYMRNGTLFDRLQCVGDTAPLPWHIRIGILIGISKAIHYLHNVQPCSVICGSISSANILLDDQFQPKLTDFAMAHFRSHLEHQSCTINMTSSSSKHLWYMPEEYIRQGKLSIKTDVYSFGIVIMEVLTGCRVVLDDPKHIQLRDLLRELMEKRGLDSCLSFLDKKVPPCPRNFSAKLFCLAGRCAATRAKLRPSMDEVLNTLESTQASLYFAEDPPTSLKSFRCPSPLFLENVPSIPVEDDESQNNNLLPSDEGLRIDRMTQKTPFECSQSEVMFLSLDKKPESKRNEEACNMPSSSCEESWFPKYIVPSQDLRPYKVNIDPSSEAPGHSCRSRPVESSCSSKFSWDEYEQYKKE

As for `C=CC(=O)Nc1cc(Nc2ncc(Cl)c(Nc3ccccc3S(=O)(=O)C(C)C)n2)c(OC)cc1N(C)CCN(C)C`, the EC50 in data set [1] was determined as 820 nM. Besides, the remaining at 0.5 h, 1 µM in [2] came to 11%. The Tmax in data set [3] is 1.17 h. The Activity worked out at 12% in data set [4]; 23% in data set [5]; 47% in data set [6]; 0% in data set [7]; 88% in data set [8]; 28% in [9]. The Activity in [10] was determined as 37%; in data set [11], 66%; in data set [12], 100%; in data set [13], 97%; in data set [14], 86%; in data set [15], 1.3%. Moreover, the Activity was 100% in data set [16]; 0.5% in [17]; 1.7% in data set [18]; 75% in data set [19]; 21% in data set [20]; 68% in data set [21]. Moreover, the results for the Activity in [22] and in [23] were 51% and 2.4%, respectively. The IC50 in [24] came out at 8 nM.
